Tests used:
Conditions in all cases: stereoisomer not certain
OR10G2 (Homo sapiens) = target: T1, OR10G2 (Homo sapiens) (UniProt Q8NGC3)
T1 sequence (whole entry): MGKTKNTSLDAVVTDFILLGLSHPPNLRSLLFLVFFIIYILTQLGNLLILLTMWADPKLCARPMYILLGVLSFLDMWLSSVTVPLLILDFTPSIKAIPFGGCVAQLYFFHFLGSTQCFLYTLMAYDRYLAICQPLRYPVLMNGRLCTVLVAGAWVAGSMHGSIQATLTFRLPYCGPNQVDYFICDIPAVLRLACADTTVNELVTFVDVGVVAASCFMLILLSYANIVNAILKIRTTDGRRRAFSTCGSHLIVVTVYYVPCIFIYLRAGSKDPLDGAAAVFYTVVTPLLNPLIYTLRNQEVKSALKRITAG
Method in brief: (§1)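 Each receptor–molecule pair is labelled responsive or non-responsive (inactive) according to whether the original authors judged the measured signal statistically different from baseline. The data were taken from the main text and supplementary material of published papers and checked for typos and inconsistencies. Assay methods differed by source, with transient luciferase assays in mammalian cell lines being common.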

OR10G3 (Homo sapiens) = target: T2, OR10G3 (Homo sapiens) (UniProt Q8NGC4)
T2 sequence (whole entry): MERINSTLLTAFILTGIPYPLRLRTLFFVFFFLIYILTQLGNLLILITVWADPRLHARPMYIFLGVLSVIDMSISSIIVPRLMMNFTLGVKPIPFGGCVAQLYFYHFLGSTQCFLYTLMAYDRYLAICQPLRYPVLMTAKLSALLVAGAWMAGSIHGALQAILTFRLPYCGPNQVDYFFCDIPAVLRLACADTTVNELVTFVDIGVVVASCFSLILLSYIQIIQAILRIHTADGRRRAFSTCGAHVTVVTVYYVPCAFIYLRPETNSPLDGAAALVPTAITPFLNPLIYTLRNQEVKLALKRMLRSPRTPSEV
Method in brief: as §1

OR10G4 (Homo sapiens) = target: T3, OR10G4 (Homo sapiens) (UniProt Q8NGN3)
T3 sequence (whole entry): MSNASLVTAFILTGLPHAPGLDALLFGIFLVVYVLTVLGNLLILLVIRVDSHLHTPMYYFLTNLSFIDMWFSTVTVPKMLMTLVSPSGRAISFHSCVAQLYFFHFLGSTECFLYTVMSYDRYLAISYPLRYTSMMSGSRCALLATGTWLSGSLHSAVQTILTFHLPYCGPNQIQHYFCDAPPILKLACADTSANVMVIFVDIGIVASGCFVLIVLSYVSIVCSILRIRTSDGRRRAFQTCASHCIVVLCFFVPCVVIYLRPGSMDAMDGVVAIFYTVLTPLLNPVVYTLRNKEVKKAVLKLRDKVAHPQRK
Method in brief: as §1

OR10G6 (Homo sapiens) = target: T4, OR10G6 (Homo sapiens) (UniProt Q8NH81)
T4 sequence (whole entry): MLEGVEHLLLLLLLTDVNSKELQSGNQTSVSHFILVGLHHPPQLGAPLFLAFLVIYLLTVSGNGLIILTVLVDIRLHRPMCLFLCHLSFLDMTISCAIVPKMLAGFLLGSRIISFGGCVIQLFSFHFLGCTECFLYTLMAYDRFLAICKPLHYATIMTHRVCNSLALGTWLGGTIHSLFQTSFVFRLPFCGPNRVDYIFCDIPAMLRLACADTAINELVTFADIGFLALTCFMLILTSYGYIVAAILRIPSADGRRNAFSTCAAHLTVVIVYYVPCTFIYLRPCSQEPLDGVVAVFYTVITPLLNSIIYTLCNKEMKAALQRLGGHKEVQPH
Method in brief: as §1

OR10G7 (Homo sapiens) = target: T5, OR10G7 (Homo sapiens) (UniProt Q8NGN6)
T5 sequence (whole entry): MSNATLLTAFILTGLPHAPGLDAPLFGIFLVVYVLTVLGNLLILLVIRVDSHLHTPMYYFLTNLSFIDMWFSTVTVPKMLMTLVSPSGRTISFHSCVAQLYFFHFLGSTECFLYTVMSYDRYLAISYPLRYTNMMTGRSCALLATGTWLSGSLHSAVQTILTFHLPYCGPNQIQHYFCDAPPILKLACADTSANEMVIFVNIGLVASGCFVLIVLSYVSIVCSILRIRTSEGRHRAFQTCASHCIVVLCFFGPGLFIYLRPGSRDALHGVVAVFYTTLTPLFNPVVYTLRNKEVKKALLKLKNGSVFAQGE
Method in brief: as §1

OR10G8 (Homo sapiens) = target: T6, OR10G8 (Homo sapiens) (UniProt Q8NGN5)
T6 sequence (whole entry): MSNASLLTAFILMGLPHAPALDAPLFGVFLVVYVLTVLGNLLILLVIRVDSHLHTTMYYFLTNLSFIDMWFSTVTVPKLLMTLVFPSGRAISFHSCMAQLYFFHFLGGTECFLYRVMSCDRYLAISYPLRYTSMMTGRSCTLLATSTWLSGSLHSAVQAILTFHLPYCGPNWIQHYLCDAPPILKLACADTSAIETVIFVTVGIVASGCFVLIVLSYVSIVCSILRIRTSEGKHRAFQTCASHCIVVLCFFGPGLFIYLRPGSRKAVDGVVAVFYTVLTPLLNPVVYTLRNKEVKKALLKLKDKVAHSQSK
Method in brief: as §1

OR10G9 (Homo sapiens) = target: T7, OR10G9 (Homo sapiens) (UniProt Q8NGN4)
T7 sequence (whole entry): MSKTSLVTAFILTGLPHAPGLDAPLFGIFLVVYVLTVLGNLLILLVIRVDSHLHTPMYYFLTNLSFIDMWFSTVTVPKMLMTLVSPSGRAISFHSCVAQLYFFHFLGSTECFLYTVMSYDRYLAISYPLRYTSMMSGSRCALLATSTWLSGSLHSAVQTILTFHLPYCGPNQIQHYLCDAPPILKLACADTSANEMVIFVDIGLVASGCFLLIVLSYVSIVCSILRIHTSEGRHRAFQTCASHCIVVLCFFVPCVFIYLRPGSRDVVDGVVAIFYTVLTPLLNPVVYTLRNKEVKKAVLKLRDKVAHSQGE
Method in brief: as §1

OR10H1 (Homo sapiens) = target: T8, OR10H1 (Homo sapiens) (UniProt Q9Y4A9)
T8 sequence (whole entry): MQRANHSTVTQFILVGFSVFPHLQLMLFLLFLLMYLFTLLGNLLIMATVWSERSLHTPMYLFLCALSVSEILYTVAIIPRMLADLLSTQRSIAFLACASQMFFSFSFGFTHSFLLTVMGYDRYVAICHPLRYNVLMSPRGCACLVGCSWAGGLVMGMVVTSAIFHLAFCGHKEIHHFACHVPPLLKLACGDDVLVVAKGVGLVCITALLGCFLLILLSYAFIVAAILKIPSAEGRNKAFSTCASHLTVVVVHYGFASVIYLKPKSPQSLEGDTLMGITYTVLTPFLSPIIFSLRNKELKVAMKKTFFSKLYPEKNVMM
Method in brief: as §1

OR10H2 (Homo sapiens) = target: T9, OR10H2 (Homo sapiens) (UniProt O60403)
T9 sequence (whole entry): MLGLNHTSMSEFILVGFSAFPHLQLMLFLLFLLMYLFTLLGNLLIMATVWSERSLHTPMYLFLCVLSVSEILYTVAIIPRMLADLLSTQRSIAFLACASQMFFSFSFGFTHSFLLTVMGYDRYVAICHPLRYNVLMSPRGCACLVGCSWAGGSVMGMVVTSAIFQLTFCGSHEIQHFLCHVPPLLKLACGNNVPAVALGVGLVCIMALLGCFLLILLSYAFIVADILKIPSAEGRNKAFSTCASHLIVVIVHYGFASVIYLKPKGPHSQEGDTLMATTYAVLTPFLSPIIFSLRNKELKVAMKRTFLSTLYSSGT
Method in brief: as §1

OR10H3 (Homo sapiens) = target: T10, OR10H3 (Homo sapiens) (UniProt O60404)
T10 sequence (whole entry): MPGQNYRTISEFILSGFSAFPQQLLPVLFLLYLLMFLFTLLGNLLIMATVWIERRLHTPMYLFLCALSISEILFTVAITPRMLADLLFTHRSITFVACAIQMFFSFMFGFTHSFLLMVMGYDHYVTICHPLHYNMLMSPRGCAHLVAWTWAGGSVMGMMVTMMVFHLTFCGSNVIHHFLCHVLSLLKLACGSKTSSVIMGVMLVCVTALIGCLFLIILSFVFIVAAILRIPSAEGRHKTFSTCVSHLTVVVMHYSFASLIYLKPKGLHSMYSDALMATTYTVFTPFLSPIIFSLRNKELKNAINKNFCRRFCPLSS
Method in brief: as §1

OR10H4 (Homo sapiens) = target: T11, OR10H4 (Homo sapiens) (UniProt Q8NGA5)
T11 sequence (whole entry): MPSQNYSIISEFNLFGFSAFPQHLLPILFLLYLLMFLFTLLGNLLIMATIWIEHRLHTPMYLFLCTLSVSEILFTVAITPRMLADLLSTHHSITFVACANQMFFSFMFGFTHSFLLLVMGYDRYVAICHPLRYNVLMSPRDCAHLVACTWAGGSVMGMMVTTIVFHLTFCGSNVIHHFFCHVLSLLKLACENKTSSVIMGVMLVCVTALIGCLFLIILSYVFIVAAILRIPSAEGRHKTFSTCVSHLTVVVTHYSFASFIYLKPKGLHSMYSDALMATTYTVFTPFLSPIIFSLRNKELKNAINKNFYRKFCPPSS
Method in brief: as §1

OR10H5 (Homo sapiens) = target: T12, OR10H5 (Homo sapiens) (UniProt Q8NGA6)
T12 sequence (whole entry): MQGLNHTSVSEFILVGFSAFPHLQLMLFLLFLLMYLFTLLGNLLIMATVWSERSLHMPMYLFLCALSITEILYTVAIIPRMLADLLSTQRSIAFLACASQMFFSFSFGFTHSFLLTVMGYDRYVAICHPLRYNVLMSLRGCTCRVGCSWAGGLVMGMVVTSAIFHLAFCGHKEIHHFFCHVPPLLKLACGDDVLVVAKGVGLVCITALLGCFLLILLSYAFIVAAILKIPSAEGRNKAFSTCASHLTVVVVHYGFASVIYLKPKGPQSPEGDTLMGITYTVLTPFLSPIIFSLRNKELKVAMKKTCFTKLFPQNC
Method in brief: as §1

OR10J3 (Homo sapiens) = target: T13, OR10J3 (Homo sapiens) (UniProt Q5JRS4)
T13 sequence (whole entry): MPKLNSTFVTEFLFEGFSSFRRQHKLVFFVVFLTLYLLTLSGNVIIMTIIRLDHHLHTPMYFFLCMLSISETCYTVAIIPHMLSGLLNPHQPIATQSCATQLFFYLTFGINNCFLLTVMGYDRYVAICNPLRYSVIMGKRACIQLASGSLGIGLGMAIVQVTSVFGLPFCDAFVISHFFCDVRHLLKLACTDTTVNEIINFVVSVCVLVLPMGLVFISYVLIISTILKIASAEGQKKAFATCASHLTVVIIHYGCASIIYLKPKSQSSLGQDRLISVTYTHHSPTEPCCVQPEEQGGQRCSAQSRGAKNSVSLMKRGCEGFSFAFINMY
Method in brief: as §1

OR10J4 (Homo sapiens) = OR10J4 (Homo sapiens) (UniProt P0C629)
Method in brief: as §1

OR10J5 (Homo sapiens) = target: T14, OR10J5 (Homo sapiens) (UniProt Q8NHC4)
T14 sequence (whole entry): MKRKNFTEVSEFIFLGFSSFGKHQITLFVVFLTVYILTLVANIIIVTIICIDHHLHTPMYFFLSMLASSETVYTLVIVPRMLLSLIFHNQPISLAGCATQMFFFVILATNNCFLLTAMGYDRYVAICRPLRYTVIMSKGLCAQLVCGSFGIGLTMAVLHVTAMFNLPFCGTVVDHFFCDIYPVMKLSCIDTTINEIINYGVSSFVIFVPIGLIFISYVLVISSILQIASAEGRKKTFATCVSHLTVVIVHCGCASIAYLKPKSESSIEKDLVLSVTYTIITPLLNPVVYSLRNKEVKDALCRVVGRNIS
Method in brief: as §1

OR10K1 (Homo sapiens) = target: T15, OR10K1 (Homo sapiens) (UniProt Q8NGX5)
T15 sequence (whole entry): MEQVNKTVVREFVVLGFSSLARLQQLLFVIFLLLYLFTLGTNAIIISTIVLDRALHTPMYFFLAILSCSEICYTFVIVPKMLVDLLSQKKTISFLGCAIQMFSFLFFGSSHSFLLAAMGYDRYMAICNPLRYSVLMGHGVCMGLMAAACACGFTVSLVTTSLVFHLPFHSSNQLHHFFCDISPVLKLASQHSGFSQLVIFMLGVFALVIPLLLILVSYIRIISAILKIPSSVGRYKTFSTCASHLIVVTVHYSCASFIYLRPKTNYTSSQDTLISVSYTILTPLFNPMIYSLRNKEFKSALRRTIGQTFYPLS
Method in brief: as §1

OR10K2 (Homo sapiens) = target: T16, OR10K2 (Homo sapiens) (UniProt Q6IF99)
T16 sequence (whole entry): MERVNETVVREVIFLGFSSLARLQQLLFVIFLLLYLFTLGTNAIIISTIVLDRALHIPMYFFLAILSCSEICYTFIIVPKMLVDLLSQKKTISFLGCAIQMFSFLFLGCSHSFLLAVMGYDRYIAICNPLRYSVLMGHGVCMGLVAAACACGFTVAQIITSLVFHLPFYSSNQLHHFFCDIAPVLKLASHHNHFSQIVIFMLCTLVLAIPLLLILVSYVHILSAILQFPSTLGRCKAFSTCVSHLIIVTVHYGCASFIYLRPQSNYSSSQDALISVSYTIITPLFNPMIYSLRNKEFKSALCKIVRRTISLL
Method in brief: as §1

OR10P1 (Homo sapiens) = target: T17, OR10P1 (Homo sapiens) (UniProt Q8NGE3)
T17 sequence (whole entry): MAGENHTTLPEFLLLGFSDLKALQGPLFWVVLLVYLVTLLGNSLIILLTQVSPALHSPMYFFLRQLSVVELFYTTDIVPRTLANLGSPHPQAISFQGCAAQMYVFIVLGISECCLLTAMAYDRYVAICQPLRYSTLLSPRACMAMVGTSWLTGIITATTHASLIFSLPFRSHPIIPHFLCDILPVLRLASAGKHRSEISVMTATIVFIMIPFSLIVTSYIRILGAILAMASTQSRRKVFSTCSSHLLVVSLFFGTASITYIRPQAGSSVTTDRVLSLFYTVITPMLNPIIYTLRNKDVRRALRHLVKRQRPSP
Method in brief: as §1

OR10Q1 (Homo sapiens) = target: T18, OR10Q1 (Homo sapiens) (UniProt Q8NGQ4)
T18 sequence (whole entry): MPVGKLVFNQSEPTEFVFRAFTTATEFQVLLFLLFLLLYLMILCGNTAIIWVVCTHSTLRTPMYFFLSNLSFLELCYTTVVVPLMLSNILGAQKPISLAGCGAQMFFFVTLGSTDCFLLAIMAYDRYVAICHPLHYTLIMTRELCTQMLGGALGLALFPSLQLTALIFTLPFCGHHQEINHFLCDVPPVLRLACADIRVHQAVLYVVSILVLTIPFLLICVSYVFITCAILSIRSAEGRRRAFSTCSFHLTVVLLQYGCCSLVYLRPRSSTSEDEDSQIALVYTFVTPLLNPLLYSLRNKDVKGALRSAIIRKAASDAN
Method in brief: as §1

Measured: odorant receptor agonist call

Sequence of OR10J4 (Homo sapiens) (P0C629 whole entry F198I): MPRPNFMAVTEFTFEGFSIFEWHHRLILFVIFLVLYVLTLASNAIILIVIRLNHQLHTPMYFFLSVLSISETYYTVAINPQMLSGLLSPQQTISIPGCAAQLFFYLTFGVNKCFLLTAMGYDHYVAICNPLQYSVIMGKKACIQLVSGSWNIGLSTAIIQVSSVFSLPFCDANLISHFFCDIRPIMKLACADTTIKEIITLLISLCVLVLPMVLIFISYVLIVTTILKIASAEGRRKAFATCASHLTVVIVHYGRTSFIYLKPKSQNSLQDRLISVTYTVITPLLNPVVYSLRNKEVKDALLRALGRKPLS

CC(=O)c1c(C)c([N+](=O)[O-])c(C(C)(C)C)c([N+](=O)[O-])c1C
inactive: all assays above

CCCCCCO
inactive: OR10J5 (Homo sapiens)
